IDH1 R132H inh: inhibitors of IDH1 R132H reductase, primary screen, biochemical, plate reader, single point; diaphorase/resazurin fluorescence, 60 min; inhibition, % at 10 µM; 70,000 compounds, 0.18% hits; AID 624101, 2012; in the data active = inhibition above about 34%; inconclusive = no clear call, values can overlap the other calls; inactive = below about 11%
KDM4C inh: inhibitors of GASC-1 (KDM4C) histone demethylase, primary screen, biochemical, single concentration HTS | Lysine-specific demethylase 4C (Homo sapiens), Q9H3R0 | GST-KDM4C 2-372, H3K9me3 peptide, LANCE TR-FRET | inhibition, % at 12.5 µM | 96,000 compounds, 0.15% hits | AID 720574, 2013;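 active = mean replicate inhibition above about 25%, with at least 55% of replicates also reaching it, limit read from the data, passing the limit was not always enough; inconclusive = only one of those two conditions met; inactive = neither condition met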
Target sequence (Q9H3R0 2-372 limits assumed): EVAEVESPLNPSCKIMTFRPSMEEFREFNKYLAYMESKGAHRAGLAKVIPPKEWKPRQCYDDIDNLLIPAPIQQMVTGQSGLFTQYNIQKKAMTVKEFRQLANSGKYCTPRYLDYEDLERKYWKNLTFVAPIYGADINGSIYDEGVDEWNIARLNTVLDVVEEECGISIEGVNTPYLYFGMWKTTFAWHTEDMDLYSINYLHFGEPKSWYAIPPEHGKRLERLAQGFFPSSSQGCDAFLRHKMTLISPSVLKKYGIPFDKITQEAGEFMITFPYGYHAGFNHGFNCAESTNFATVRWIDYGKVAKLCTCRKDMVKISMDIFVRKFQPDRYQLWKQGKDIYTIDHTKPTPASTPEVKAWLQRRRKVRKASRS
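Material: GST-tagged GASC-1 (JMJD2C) catalytic fragment, aa 2-372 / Quantity: enzyme final amount 10 nM / Medium: HEPES buffer, pH 7.5, plus ascorbate / Doses: one test concentration per compound / Incubation: 30 min reaction, 60 min detection, RT / Measured by: LANCE TR-FRET / Read-out: inhibition from TR-FRET ratio decrease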
T cruzi growth-1: T. cruzi intracellular proliferation inhibitors, primary screen, cell-based, beta-gal Tulahuen parasites, NIH3T3 host, luminescence. inhibition, % at 8.34 µM. T. cruzi beta-gal in NIH3T3, GalScreen luminescence, 90 h. AID 624255, 2012. 77,000 compounds, 5.9% hits;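 active = mean inhibition above about 93%, with at least 55% of replicates each passing it, limit read from the data, passing the limit was not always enough; inconclusive = only one of those two conditions holds; inactive = neither condition holds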
Pf Dd2 growth: P. falciparum Dd2 growth inhibitors, primary screen, SYBR Green fluorescence, single dose replicates | activity change, % at 10 µM | 72 h; stronger effect = lower value | 94,000 compounds, 2.3% hits; in the data active = activity change below about -80%; inconclusive = no clear call, values can overlap the other calls
T cruzi growth-2: T. cruzi intracellular proliferation inhibitors, confirmation, cell-based, NIH3T3 host, beta-gal parasite, luminescence, cherry-pick; shares compounds with T cruzi growth-1; T. cruzi beta-gal in NIH3T3, GalScreen luminescence, 90 h; inhibition, % at 8.35 µM; 5,600 compounds, 72% hits; AID 651739, 2012;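 active = mean replicate inhibition above about 95% and at least 55% of replicates individually reaching it, limit read from the data; inconclusive = only one of the two criteria is met; inactive = neither criterion is met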
T cruzi growth-3: inhibitors of intracellular T. cruzi replication, confirmation, NIH3T3 host cells, beta-gal parasites, cherry-pick, set 2 | shares compounds with T cruzi growth-1 | inhibition, % at 2.09 µM | T. cruzi beta-gal in NIH3T3, GalScreen luminescence, 90 h | 5,600 compounds, 21% hits | AID 651740, 2012;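 active = mean inhibition above about 95%, with at least 55% of replicates also reaching it, limit read from the data; inconclusive = meets just one of the two conditions; inactive = meets neither condition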
3T3 cytotox: cytotoxicity in mouse NIH/3T3 fibroblasts, confirmation, cytotoxicity control for T. cruzi proliferation inhibitor project, cell-based, cherry-pick, single point. shares compounds with T cruzi growth-1. NIH/3T3 viability, CellTiter-Glo ATP luminescence, 90 h. cytotoxicity (signal decrease), % at 8.35 µM. 5,600 compounds, 14% hits. AID 651742, 2012;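 active = mean signal decrease across replicates above about 35% based on untreated-well scatter, with enough replicates individually passing, limit read from the data; inconclusive = no rule stated though some were filed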
NIH3T3 tox 2: NIH/3T3 fibroblast cytotoxicity, confirmation, cytotoxicity control, cell-based, cherry-pick, single point, set 2. inhibition, % at 24.9 µM. 5,600 compounds, 56% hits. NIH/3T3 viability, CellTiter-Glo ATP luminescence, 90 h. AID 651744, 2012. shares compounds with T cruzi growth-1;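 active = mean loss of cell viability signal at or above a set limit, and enough replicates individually reaching it; inconclusive = meets only the mean limit or only the replicate share; inactive = meets neither condition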
A number is an active result; - = inactive; ? = inconclusive; . = no result shown. An excerpt weighted towards active compounds, which were near 5.8% of everything screened.

SMILES | IDH1 R132H inh | KDM4C inh | T cruzi growth-1 | Pf Dd2 growth | T cruzi growth-2 | T cruzi growth-3 | 3T3 cytotox | NIH3T3 tox 2
N#Cc1ccc(-c2ccc3c(c2)[C@H]2[C@H](CCN2C(=O)c2ccc4c(c2)OCO4)[C@H](CO)N3)cc1 | . | - | - | - | . | . | . | .
COc1ccc(S(=O)(=O)Nc2cccc3c2O[C@H](CN(C)Cc2ccc(C(=O)O)cc2)[C@@H](C)CN([C@H](C)CO)C3=O)cc1 | - | - | - | - | . | . | . | .
O=C(C[C@@H]1CC[C@@H]2[C@H](COC[C@@H](O)CN2C(=O)Nc2cccc(Cl)c2)O1)NCc1ccccc1F | . | - | 122.7 | - | 97.3 | - | - | 38.4
COc1ccc(-n2c(SCC(=O)Nc3ccc(Cl)cc3Cl)nnc2-c2ccncc2)cc1 | - | . | . | . | . | . | . | .
C[C@@H]1CCCCO[C@@H](CN(C)CC2CCCCC2)[C@@H](C)CN([C@@H](C)CO)C(=O)c2cc(NC(=O)Nc3ccc(F)cc3)ccc2O1 | - | - | 119 | - | 103 | - | - | 104
CCC[C@H]1CC2=C(C[C@@H](CC)CC3=C1C(=O)OC3=O)C(=O)OC2=O | - | . | . | . | . | . | . | .
O=C(NC1CCCC1)N1CCCCN2[C@@H](CO)[C@@H](c3ccc(-c4ccncc4)cc3)[C@@H]2C1 | . | - | 105 | - | 97 | - | - | -
COCC(=O)N1CCCCN2[C@H](C1)[C@@H](c1ccc(-c3ccc(F)cc3)cc1)[C@@H]2CO | . | - | - | - | . | . | . | .
O=C(CSc1nc2ccccc2o1)N1N=CCC1c1ccccc1 (stereo not given) | - | . | . | . | . | . | . | .
Cc1noc(C)c1S(=O)(=O)N(C)C[C@H]1OCCCC[C@@H](C)Oc2ccc(NC(=O)Nc3cccc4ccccc34)cc2C(=O)N([C@@H](C)CO)C[C@H]1C | . | - | 113 | - | 102 | - | - | -
COc1cc(Cc2nnc(C(=O)NC(C)C)o2)cc(OC)c1OC | - | . | . | . | . | . | . | .
O=[N+]([O-])c1ccccc1/C=C/CN1CCN(CCO)CC1 | - | . | . | . | . | . | . | .
C[C@H]1CN([C@@H](C)CO)C(=O)Cc2cc(NC(=O)Cc3ccccc3)ccc2O[C@@H]1CN(C)Cc1ccc(C(F)(F)F)cc1 | - | - | 119.9 | - | 111.9 | - | - | 98.4
C/C=C/c1ccc([C@@H]2[C@H](CO)N(Cc3ccccn3)[C@H]2CNC(C)=O)cc1 | . | - | 97.7 | - | - | - | - | -
C[C@H](CO)N1C[C@H](C)[C@@H](CN(C)Cc2ccc(-c3ccccc3)cc2)Oc2ccc(NC(=O)Nc3cccc4ccccc34)cc2C1=O | . | - | 101.6 | - | 106.2 | - | - | -
Cc1ccc(O)c(/C=N/NC(=O)CCCCCC(=O)O)c1 | - | . | . | . | . | . | . | .
Cc1ccc(N(C(C)C(=O)Nc2ccc(Cl)cc2)S(C)(=O)=O)cc1C (stereo not given) | - | . | . | . | . | . | . | .
CCc1cnc(N2[C@H](CO)[C@@H](c3ccc(C#Cc4ccccc4F)cc3)[C@@H]2C#N)s1 | . | - | 103 | - | 96 | 111 | - | 85
Cc1ccc(S(=O)(=O)Nc2ccc3c(c2)C(=O)N([C@H](C)CO)C[C@@H](C)[C@H](CN(C)C(=O)Nc2ccccc2)OCCCC[C@H](C)O3)cc1 | - | - | . | . | . | . | . | .
C[C@H]1CN([C@@H](C)CO)C(=O)c2cccc(NC(=O)c3ccncc3)c2O[C@@H]1CN(C)Cc1ccc(-c2ccccc2)cc1 | . | - | ? | - | - | - | - | 47
CS(=O)(=O)N(CC(=O)Nc1cccc(Br)c1)c1cccc2ccccc12 | - | . | . | . | . | . | . | .
COc1cccc(S(=O)(=O)N2CCCCN3[C@H](CO)[C@@H](c4ccc(-c5cccnc5)cc4)[C@H]3C2)c1 | . | - | - | - | . | . | . | .
